Assay [1] is filed under the species Rattus norvegicus. Description: Fatty acid oxidation was measured using [3H]- palmitate in perfusing rat heart. Format: functional. In a few lines:
(§1)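 Isolated, spontaneously beating rat hearts under aerobic perfusion for 60 min. Test agents perfused at 1 mM, DCA positive control at 3 mM, untreated controls; n = 6 hearts per group. [3H]-palmitate and [14C]-glucose perfused together to measure fatty acid and glucose oxidation simultaneously.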

Assay [2] is filed under the species Rattus norvegicus. Description: Glucose oxidation was measured using [C14] Glucose in perfusing rat heart. The format is functional. In a few lines: as §1
Assay [3] relates to Rattus norvegicus. Description: Ability of compound to reduce the infarct size in rat administered via bolus at 0.02 mmol/kg. Format: functional. A digest of the protocol:
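Male Wistar rats, carotid artery and jugular vein cannulated, LAD snare placed, 30 min stabilization. Bolus injection 0.02 mmol/kg given 5 min before LAD occlusion; saline infusion controls. 25 min ischemia, 2 h reperfusion. Area at risk delineated with Evans blue (2% w/v). AR pieces stained with NBT (0.5 mg/mL) for 40 min at 37 °C. Infarct size expressed as % of AR.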

The species entered for assay [4] is Rattus norvegicus. Description: Inhibitory activity against ATP receptor in isolated perfused rat heart.

Molecules are shown by their SMILES.

Consider `Cc1ncc(COP(=O)(O)O)c(C=O)c1O` [PYRIDOXAL PHOSPHATE ANHYDROUS], for which the results for the Activity in the assay filed under Rattus norvegicus [1], in the assay listed under Rattus norvegicus [2] and in the assay filed under Rattus norvegicus [4] were 398, 2253 and 10 µM, respectively. The molecule also returned a Reduction with Rattus norvegicus [3] of 33%.
Take `Cc1ncc(C(O)P(=O)(O)O)c(O)c1O` (centres undefined): in the assay with Rattus norvegicus [3], the Reduction stood at 19%.
Take `Cc1ncc2c(c1O)COC2(O)C(F)(F)P(=O)(O)O` (centres undefined): the Activity was 414 in the assay filed under Rattus norvegicus [1] and 2339 in the assay listed under Rattus norvegicus [2]. Also, in the assay with Rattus norvegicus [3], the Reduction is reported as 46%.
`Cc1ncc(CP(=O)(O)O)c(O)c1O` had a Reduction in the assay on Rattus norvegicus [3] of 20%.

Values taken from ChEMBL document CHEMBL1145052, “Design and synthesis of novel pyridoxine 5'-phosphonates as potential antiischemic agents” (J Med Chem, 2003).
